# Measured values of several laboratories.
# Compare with care: the assays were run in different laboratories.
# Observed: cell growth or viability
SMILES,cell line,method,time,measurement,value
CCCCC/C=C\C/C=C\C/C=C\C/C=C\CCCC(=O)NCCO,ReNcell VM,imaging,24 h,IC50,~11.4 µM
COc1cc2c3c(n(CCCNCCO)c(=O)c2cc1OC)-c1cc2c(cc1C3=O)OCO2,OVCAR-3,,,GI50,0.5 µM
CC(C)C[C@H](NC(=O)OCc1ccccc1)C(=O)N[C@@H](Cc1ccccc1)C(=O)N[C@@H](CC(C)C)C(=O)C(=O)Nc1ccccc1,RPMI-8226,MTS,72 h,IC50,0.843 µM
O=C(O)CCCc1ccc(N(CCCl)CCCl)cc1,OVCAR-3,CCK-8,48 h,IC50,29.4 µM
Cc1cc(N(CCOS(C)(=O)=O)CCOS(C)(=O)=O)ccc1C=O,ACHN,,,IC50,0.263 µg/mL
C[C@H]1CN(c2ccncc2NC(=O)c2ccc(F)c(-c3c(F)cccc3F)n2)C[C@@H](N)[C@@H]1O,RPMI-8226,thymidine uptake,,GI50,0.156 µM
CCOP(=S)(OCC)Oc1nc(Cl)c(Cl)cc1Cl,ReNcell VM,imaging,24 h,IC50,~11.6 µM
CC(C)C[C@H](NC(=O)OCc1ccccc1)C(=O)N[C@@H](CC(C)C)C(=O)N[C@@H](CC(C)C)C(=O)C(=O)Nc1cccc2ncccc12,RPMI-8226,MTS,72 h,IC50,0.134 µM
